Test results as given in ChEMBL document CHEMBL2040734, “Benzothiazoles: search for anticancer agents” (2012).

What was measured:
Assay type in all cases: functional
NCI-H322M [1] = test: Cytotoxicity against human NCI-H322M cells assessed as cell growth at 0.01 uM after 48 hrs by sulforhodamine B assay; conditions: read-out: Activity
A498 [2] = test: Cytotoxicity against human A498 cells assessed as cell growth at 10 '-5 M after 48 hrs by sulforhodamine B assay; conditions: A498, 48 h, read-out: Activity
Procedure, shortened: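 Primary NCI-60 single-dose screen at 10 µM. Cells were grown in RPMI 1640 with 5% FBS and 2 mM L-glutamine and plated 24 h before drug addition. Compound was solubilized in DMSO, then exposed for 48 h at 37 °C under 5% CO2. Cells were TCA-fixed and stained with SRB, and absorbance was read at 515 nm. Growth was expressed relative to time-zero and untreated controls.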

[3] = Cytotoxicity against human Hs 578T cells assessed as cell growth at 10 '-5 M after 48 hrs by sulforhodamine B assay; conditions: read-out: Activity
Procedure, shortened: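 Primary one-dose screen across the NCI 60-line panel at 10 µM. Cells were grown in RPMI 1640 with 5% FBS and 2 mM L-glutamine and held 24 h before drug. Drug was diluted from a DMSO concentrate. Exposure was 48 h at 37 °C, 5% CO2. Cells were fixed with TCA and stained with SRB, with absorbance read at 515 nm. Percent growth was calculated against time-zero and untreated control.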

CAKI-1 = test: Cytotoxicity against human Caki1 cells assessed as cell growth at 10 uM after 48 hrs by sulforhodamine B assay; conditions: CAKI-1, 48 h, read-out: Activity
Procedure, shortened: (§1)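 NCI-60 five-dose screen. Cells were grown in RPMI 1640 with 5% FBS and 2 mM L-glutamine and preincubated 24 h. Compound (DMSO stock) was tested at 0.01, 0.1, 1, 10 and 100 µM for 48 h at 37 °C. Cells were fixed in situ with cold TCA (final 10%) and stained with 0.4% SRB. A515 was read, and percent growth was calculated against time-zero and control plates.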

Malme-3M = test: Cytotoxicity against human MALME-3M cells assessed as cell growth at 100 uM after 48 hrs by sulforhodamine B assay; conditions: read-out: Activity
MCF7 = test: Cytotoxicity against human MCF7 cells assessed as cell growth at 10 uM after 48 hrs by sulforhodamine B assay; conditions: MCF7, 48 h, read-out: Activity
SW-620 = test: Cytotoxicity against human SW620 cells assessed as cell growth at 1 uM after 48 hrs by sulforhodamine B assay; conditions: SW-620, 48 h, read-out: Activity
SF-539 [4] = test: Cytotoxicity against human SF539 cells assessed as cell growth at 0.1 uM after 48 hrs by sulforhodamine B assay; conditions: SF-539, 48 h, read-out: Activity
HCT-116 = test: Cytotoxicity against human HCT116 cells assessed as cell growth at 0.01 uM after 48 hrs by sulforhodamine B assay; conditions: HCT-116, 48 h, read-out: Activity
Procedure, shortened: (§2)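 Five-dose NCI panel run at 0.01, 0.1, 1, 10 and 100 µM. Cells were in RPMI 1640 with 5% FBS and 2 mM L-glutamine, seeded at 5000–40,000 cells/well and pre-incubated 24 h. Drug was diluted from a DMSO stock into medium with 50 µg/ml gentamicin. Exposure was 48 h at 37 °C, 5% CO2. Cells were fixed with cold TCA and stained with 0.4% SRB, read at 515 nm. Percent growth came from time-zero, control and test absorbances.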

MOLT-4 = test: Cytotoxicity against human MOLT4 cells assessed as cell growth at 100 uM after 48 hrs by sulforhodamine B assay; conditions: MOLT-4, 48 h, read-out: Activity
OVCAR-8 = test: Cytotoxicity against human OVCAR8 cells assessed as cell growth at 100 uM after 48 hrs by sulforhodamine B assay; conditions: OVCAR-8, 48 h, read-out: Activity
SF-539 [5] = test: Cytotoxicity against human SF539 cells assessed as cell growth at 0.01 uM after 48 hrs by sulforhodamine B assay; conditions: SF-539, 48 h, read-out: Activity
SNB-75 = test: Cytotoxicity against human SNB75 cells assessed as cell growth at 0.1 uM after 48 hrs by sulforhodamine B assay; conditions: SNB-75, 48 h, read-out: Activity
HT-29 = test: Cytotoxicity against human HT-29 cells assessed as cell growth at 0.01 uM after 48 hrs by sulforhodamine B assay; conditions: HT-29, 48 h, read-out: Activity; procedure, shortened: as §2
KM12 = test: Cytotoxicity against human KM12 cells assessed as cell growth at 10 '-5 M after 48 hrs by sulforhodamine B assay; conditions: KM12, 48 h, read-out: Activity
UACC-257 = test: Cytotoxicity against human UACC257 cells assessed as cell growth at 100 uM after 48 hrs by sulforhodamine B assay; conditions: UACC-257, 48 h, read-out: Activity
NCI-H23 = test: Cytotoxicity against human NCI-H23 cells assessed as cell growth at 100 uM after 48 hrs by sulforhodamine B assay; conditions: NCI-H23, 48 h, read-out: Activity
786-0 [6] = test: Cytotoxicity against human 786-0 cells assessed as cell growth at 0.01 uM after 48 hrs by sulforhodamine B assay; conditions: 786-0, 48 h, read-out: Activity; procedure, shortened: as §1
MDA-MB-231 = test: Cytotoxicity against human MDA-MB-231 cells assessed as cell growth at 0.1 uM after 48 hrs by sulforhodamine B assay; conditions: MDA-MB-231, 48 h, read-out: Activity
SK-MEL-28 = test: Cytotoxicity against human SK-MEL-28 cells assessed as cell growth at 0.01 uM after 48 hrs by sulforhodamine B assay; conditions: SK-MEL-28, 48 h, read-out: Activity
M14 = test: Cytotoxicity against human M14 cells assessed as cell growth at 10 uM after 48 hrs by sulforhodamine B assay; conditions: M14, 48 h, read-out: Activity
SK-OV-3 = test: Cytotoxicity against human SKOV3 cells assessed as cell growth at 10 uM after 48 hrs by sulforhodamine B assay; conditions: SK-OV-3, 48 h, read-out: Activity
TK-10 = test: Cytotoxicity against human TK10 cells assessed as cell growth at 0.01 uM after 48 hrs by sulforhodamine B assay; conditions: TK-10, 48 h, read-out: Activity
A498 [7] = test: Cytotoxicity against human A498 cells assessed as cell growth at 0.01 uM after 48 hrs by sulforhodamine B assay; conditions: A498, 48 h, read-out: Activity; procedure, shortened: as §1
786-0 [8] = test: Cytotoxicity against human 786-0 cells assessed as cell growth at 10 uM after 48 hrs by sulforhodamine B assay; conditions: 786-0, 48 h, read-out: Activity; procedure, shortened: as §1
NCI-H322M [9] = test: Cytotoxicity against human NCI-H322M cells assessed as cell growth at 10 '-5 M after 48 hrs by sulforhodamine B assay; conditions: read-out: Activity
OVCAR-3 = test: Growth inhibition of human OVCAR3 cells after 48 hrs by sulforhodamine B assay; conditions: OVCAR-3, 48 h; for CC50: read-out: LC50 (the source's name)
Procedure, shortened: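 Adherent NCI-60 lines were grown in RPMI 1640 with 5% FBS and 2 mM L-glutamine, plated at 5000–40,000 cells/well and preincubated 24 h. They were then exposed to five concentrations (0.01–100 µM, from a DMSO stock) for 48 h at 37 °C, 5% CO2. Cells were fixed with cold TCA (10% final, 60 min, 4 °C) and stained with 0.4% SRB. Dye was solubilized in 10 mM Tris base and A515 read. GI50 was derived from time-zero, control and treated absorbances.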

| SMILES | growth at 0.01 µM (NCI-H322M [1]) [%] | growth at 10 µM (A498 [2]) [%] | growth at 10 µM [3] [%] | growth at 10 µM (CAKI-1) [%] | growth at 100 µM (Malme-3M) [%] | growth at 10 µM (MCF7) [%] | growth at 1 µM (SW-620) [%] | growth at 0.1 µM (SF-539 [4]) [%] | growth at 0.01 µM (HCT-116) [%] | growth at 100 µM (MOLT-4) [%] | growth at 100 µM (OVCAR-8) [%] | growth at 0.01 µM (SF-539 [5]) [%] | growth at 0.1 µM (SNB-75) [%] | growth at 0.01 µM (HT-29) [%] | growth at 10 µM (KM12) [%] | growth at 100 µM (UACC-257) [%] | growth at 100 µM (NCI-H23) [%] | growth at 0.01 µM (786-0 [6]) [%] | growth at 0.1 µM (MDA-MB-231) [%] | growth at 0.01 µM (SK-MEL-28) [%] | other results |
| --- | --- | --- | --- | --- | --- | --- | --- | --- | --- | --- | --- | --- | --- | --- | --- | --- | --- | --- | --- | --- | --- |
| Cc1ccc2nc(Nc3c(C)cccc3C)sc2c1 | 97 | 38 | 54.1 | 27 | 53 | 19 | 49 | 97 | 102 | 86 | 45 | 99 | 61 | 98 | 11.1 | 73 | 65 | 97 | 84 | 94 | growth at 10 µM (M14): 42%; growth at 10 µM (SK-OV-3): 47%; growth at 0.01 µM (TK-10): 104%; growth at 0.01 µM (A498 [7]): 75%; growth at 10 µM (786-0 [8]): 56%; growth at 10 µM (NCI-H322M [9]): 71%; GI50 (OVCAR-3): > 100000 nM; TGI (OVCAR-3): > 100000 nM; CC50 (OVCAR-3): > 100 µM |
| Clc1cccc(Cl)c1Nc1nc2cccc(Cl)c2s1 | 92 | -53.6 | -11.4 | -90 | -84 | -86 | 69 | 100 | 104 | -23 | -35 | 97 | 85 | 100 | -68.5 | -67 | -58 | 106 | 81 | 93 | growth at 10 µM (M14): -68%; growth at 10 µM (SK-OV-3): -89%; growth at 0.01 µM (TK-10): 98%; growth at 0.01 µM (A498 [7]): 85%; growth at 10 µM (786-0 [8]): -93%; growth at 10 µM (NCI-H322M [9]): 9.8%; GI50 (OVCAR-3): 983 nM; TGI (OVCAR-3): 2200 nM; CC50 (OVCAR-3): 4.86 µM |
